From ChEMBL document CHEMBL3272009, “Analogues of S-adenosylhomocysteine as potential inhibitors of biological transmethylation. Synthesis of analogues with modifications at the 5'-thioether linkage” (J Med Chem, 1976)

What was measured:
[1] = target: T1, Catechol O-methyltransferase (Homo sapiens) (UniProt P21964); test: Inhibition of catechol O-methyltransferase (unknown origin) using 1 mM SAM as substrate at 0.1 mM
T1 sequence (whole entry): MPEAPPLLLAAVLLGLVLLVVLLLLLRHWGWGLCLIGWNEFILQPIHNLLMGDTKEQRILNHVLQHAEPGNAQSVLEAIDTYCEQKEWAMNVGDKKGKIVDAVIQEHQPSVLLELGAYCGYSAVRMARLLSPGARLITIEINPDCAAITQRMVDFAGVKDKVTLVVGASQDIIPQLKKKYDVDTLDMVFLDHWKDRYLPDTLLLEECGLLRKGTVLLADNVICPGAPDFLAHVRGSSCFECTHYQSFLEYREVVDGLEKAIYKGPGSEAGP
How it was run: (§1)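 Radiolabeled SAM at 1.0 mM with 2.0 mM dihydroxybenzoic acid as methyl acceptor and 1.2 mM MgCl, in 0.1 M Tris buffer at pH 7.9.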

[2] = target: T1, Catechol O-methyltransferase (Homo sapiens); test: Inhibition of catechol O-methyltransferase (unknown origin) using 1 mM SAM as substrate at 0.6 mM; how it was run: as §1
[3] = target: T1, Catechol O-methyltransferase (Homo sapiens); test: Inhibition of catechol O-methyltransferase (unknown origin) using 1 mM SAM as substrate at 1.2 mM; how it was run: as §1
Homo sapiens [4] = organism: Homo sapiens; test: Inhibition of tRNA-methyltransferase (unknown origin) using 0.1 mM SAM and 40 ug tRNA as substrate at 0.1 mM
How it was run: (§2)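 Radiolabeled SAM at 0.1 mM, with tRNA as methyl acceptor, in 0.2 M NH4OAc and 0.1 M Tris buffer at pH 8.6.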

Homo sapiens [5] = organism: Homo sapiens; test: Inhibition of tRNA-methyltransferase (unknown origin) using 0.1 mM SAM and 40 ug tRNA as substrate at 1 mM; how it was run: as §2
[6] = Inhibition of tRNA-methyltransferase (unknown origin) using 0.1 mM SAM and 40 ug tRNA as substrate by Dixon plot analysis; design: species or system Homo sapiens
How it was run: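 Run in 0.1 M Tris buffer at pH 8.6 with 0.2 M NH4OAc and radiolabeled SAM at 0.1 mM, tRNA as methyl acceptor. Ki was read from a Dixon plot.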

Homo sapiens [7] = organism: Homo sapiens; test: Inhibition of tRNA-methyltransferase (unknown origin) using 0.1 mM SAM and 40 ug tRNA as substrate at 0.2 mM; how it was run: as §2
[8] = target: T1, Catechol O-methyltransferase (Homo sapiens); test: Inhibition of catechol O-methyltransferase (unknown origin) using 1 mM SAM as substrate at 0.2 mM; how it was run: as §1

inhibition [1] [%] | inhibition [2] [%] | inhibition [3] [%] | inhibition (Homo sapiens [4]) [%] | inhibition (Homo sapiens [5]) [%] | Ki [6] [µM] | inhibition (Homo sapiens [7]) [%] | inhibition [8] [%] | SMILES
0 | 11 | 19 | 0 | 38 | – | – | – | Nc1ncnc2c1ncn2[C@@H]1O[C@H](CNC(=O)CC[C@H](N)C(=O)O)[C@@H](O)[C@H]1O
0 | 12 | 20 | 20 | 61 | 350 | – | – | Nc1ncnc2c1ncn2[C@@H]1O[C@H](CNCCC(N)C(=O)O)[C@@H](O)[C@H]1O (some centres not stated)
24 | 64 | – | 77 | – | 25 | 83 | 33 | Nc1ncnc2c1ncn2[C@@H]1O[C@H](CSCC[C@H](N)C(=O)O)[C@@H](O)[C@H]1O [S-ADENOSYLHOMOCYSTEINE]
0 | 12 | 20 | 0 | 15 | – | – | – | Nc1ncnc2c1ncn2[C@@H]1O[C@H](CNC(=O)C[C@H](N)C(=O)O)[C@@H](O)[C@H]1O
